Assay results pooled from the literature.
Each line is one published result; the experiments were not run side by side.
Effect on: enzyme activity
Mode: inhibitor
CDK2 with cyclin A: Cyclin-dependent kinase 2, with cyclin A (CDK2, Homo sapiens, UniProt P24941)
CDK2 with cyclin E: Cyclin-dependent kinase 2, with cyclin E (CDK2, Homo sapiens, UniProt P24941)

CC(C)(C)c1nc(-c2cccc(NS(=O)(=O)c3c(F)cccc3F)c2F)c(-c2ccnc(N)n2)s1
remaining activity (Cyclin-dependent kinase 2, with cyclin E1 (CDK2, Homo sapiens, UniProt P24941); radiometric; 1 µM): 90%

Oc1cccc(-c2nc(N3CCOCC3)c3oc4ncccc4c3n2)c1
remaining activity (CDK2 with cyclin A; 10 µM): 94%

Nc1nc(NC2CCCCC2)sc1C(=O)c1ccccc1
remaining activity (CDK2 with cyclin A; 10 µM): 5%

Cc1ccc(Nc2nccc(N(C)c3ccc4c(C)n(C)nc4c3)n2)cc1S(N)(=O)=O
remaining activity (CDK2 with cyclin A; 0.5 µM): 96.1%

CC(C)(O)[C@H]1CC[C@H](Nc2ccc3ncc(-c4cccc(C(F)(F)F)c4)n3n2)CC1
remaining activity (CDK2 with cyclin A; 1 µM): 96.9%

O=C(Nc1cnn(-c2csc(C(=O)NC3COC3)c2)c1)Nc1c(F)cccc1Cl
remaining activity (CDK2 with cyclin E; 5 µM): 94.6%

COc1cc(Nc2cnc(C#N)c(O[C@H](C)CN(C)C)n2)ncc1-c1cnn(C)c1
remaining activity (CDK2 with cyclin A; radiometric; 10 µM): 91%

Cc1cnc(NC2CCOCC2)nc1-n1cnc(C(=O)NC(CN)c2cc(F)cc(Cl)c2)c1 (centres unmarked)
remaining activity (CDK2 with cyclin E; radiometric; 1 µM): 3%

O=C(Nc1cnn(-c2csc(C(=O)NC3COC3)c2)c1)Nc1ccccc1Cl
remaining activity (Cyclin-dependent kinase 2, with cyclin O (CDK2, Homo sapiens, UniProt P24941); 5 µM): 93.2%

CC(C)(C)c1nc2c(s1)c1nc(N)ncc1c1ccc(NS(=O)(=O)c3c(F)cccc3F)c(F)c12
remaining activity (Cyclin-dependent kinase 2, with cyclin A2 (CDK2, Homo sapiens, UniProt P24941); radiometric; 1 µM): 70%

COc1cc(Cl)c(C(=O)N[C@@H](CN[C@H]2CC[C@@H](N)CC2)Cc2ccc(C#N)cc2)cc1-c1ccc(CN[C@H](C)c2ccc(C)cc2)o1
remaining activity (CDK2 with cyclin A; 1 µM): 96%

Cn1c(=O)n(-c2ccc(C(C)(C)C#N)cc2)c2c3cc(-c4cnc5ccccc5c4)ccc3ncc21
remaining activity (CDK2 with cyclin A; 10 µM): 74%

Cc1sc(C(=O)NC2COC2)cc1-n1cc(NC(=O)Nc2c(F)cccc2Cl)cn1
remaining activity (Cyclin-dependent kinase 2, with cyclin E2 (CDK2, Homo sapiens, UniProt P24941); 10 µM): 90.8%

Nc1nc(Nc2ccccc2)sc1C(=O)c1c(F)cccc1F
remaining activity (CDK2 with cyclin A; 10 µM): 2%
